KCNQ1 act = potentiators or activators of KCNQ1 channel, primary screen, cell-based, thallium flux, high-throughput; Potassium voltage-gated channel subfamily KQT member 1 (Homo sapiens), P51787; CHO-K1 KCNQ1, thallium flux FluxOR fluorescence; hits give high values; B-score at 10 µM; 310,000 compounds, 0.35% hits;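 active = fluorescence ratio B-score, a plate-corrected score, at least three library SD, with initial intensity B-score within 5 SD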
Target sequence (P51787 whole entry, looked up): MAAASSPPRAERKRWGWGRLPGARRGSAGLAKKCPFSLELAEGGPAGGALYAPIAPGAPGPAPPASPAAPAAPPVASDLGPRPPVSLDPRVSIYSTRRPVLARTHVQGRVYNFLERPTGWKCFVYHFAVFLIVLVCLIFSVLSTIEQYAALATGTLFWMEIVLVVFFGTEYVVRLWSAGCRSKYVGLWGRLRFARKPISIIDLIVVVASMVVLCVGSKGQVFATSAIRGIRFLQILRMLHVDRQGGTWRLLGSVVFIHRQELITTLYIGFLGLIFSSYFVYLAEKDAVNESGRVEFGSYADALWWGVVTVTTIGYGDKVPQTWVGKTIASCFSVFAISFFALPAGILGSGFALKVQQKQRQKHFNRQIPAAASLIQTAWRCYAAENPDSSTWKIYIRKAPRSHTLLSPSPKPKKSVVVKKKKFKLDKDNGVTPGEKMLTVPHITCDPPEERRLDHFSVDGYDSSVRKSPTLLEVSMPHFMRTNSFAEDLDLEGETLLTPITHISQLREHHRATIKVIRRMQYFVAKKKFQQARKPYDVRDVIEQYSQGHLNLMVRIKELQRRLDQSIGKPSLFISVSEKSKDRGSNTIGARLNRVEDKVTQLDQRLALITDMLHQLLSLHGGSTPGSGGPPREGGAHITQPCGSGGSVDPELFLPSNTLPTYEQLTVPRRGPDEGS
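Assay system: stable KCNQ1 CHO-K1 line; medium: assay buffer, equal DMSO in all wells; timing: 90 min dye loading and 20 min compound exposure, both at room temperature; technique: kinetic FluxOR thallium fluorescence, 10-s 1-Hz baseline, 110-s post-stimulus read; read-out basis: B score of baseline-normalized fluorescence ratio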
KCNQ1 inh = inhibitors of human KCNQ1 channel, primary screen, cell-based, thallium flux, high-throughput. B-score at 10 µM. AID 2642, 2010. CHO-K1 KCNQ1, FluxOR thallium flux fluorescence; hits give high values. 310,000 compounds, 1.3% hits. Potassium voltage-gated channel subfamily KQT member 1 (Homo sapiens), P51787;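 active = compounds whose thallium flux B-score, printed positive for inhibition, exceeds three library SD while starting fluorescence stays within three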;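 also: channel opened by potassium depolarization with thallium stimulus after 20 min compound exposure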
KCNK9 inh = KCNK9 potassium channel inhibitors, primary screen, HEK293 cells, thallium flux. Potassium channel subfamily K member 9 (Homo sapiens), Q9NPC2. FluxOR thallium flux fluorescence; hits give low values. B-score at 10 µM. 310,000 compounds, 1.2% hits. AID 488922, 2010;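 active = ratio B-score over 3 SD below the library mean, with starting fluorescence within 5 SD of its mean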;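 also: negative B-score means less thallium flux so channel inhibition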
KCNK3 block = human KCNK3 channel inhibitors, primary screen, CHO cells, FluxOR thallium flux, B-score; 340,000 compounds, 0.84% hits; Potassium channel subfamily K member 3 (Homo sapiens), O14649; FluxOR fluorescence; hits give low values; AID 602410, 2012; B-score at 10 µM;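 active = B-score under library mean minus 4 SD, starting fluorescence ratio at most library mean plus 5 SD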;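 also: more negative B-score means stronger inhibition of thallium flux through KCNK3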
hERG protect = hERG rescue from dofetilide block, primary screen, cell-based, CHO-hERG, FluxOR thallium flux, dofetilide IC70 | Voltage-gated inwardly rectifying potassium channel KCNH2 (Homo sapiens), Q12809 | dofetilide IC70 present | AID 1511, 2009 | 310,000 compounds, 0.51% hits | activation (rescue from dofetilide block), less the hit threshold, % at 10 µM;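 active = activation above the mean of controls blocked by dofetilide plus 5 SD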;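 also: thallium influx through hERG after potassium depolarization seen as dye fluorescence rise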
KCNK9 block conf = KCNK9 potassium channel inhibitors, confirmation, HEK293 cells, thallium flux, duplicate; shares compounds with KCNK9 inh; FluxOR thallium flux fluorescence; inhibition, % at 10 µM; 4,900 compounds, 43% hits;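 active = thallium signal inhibited by more than 5 SD of the compound-free buffer control wells, on both duplicate plates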;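 also: 0% = assay buffer control wells without compound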
Kir21 sel = mouse Kir2.1 channel inhibition, confirmation, selectivity assay for KCNK9 modulator project, cell-based, HEK293, thallium flux. shares compounds with KCNK9 inh. Kir2.1 cells, FluxOR thallium flux fluorescence. inhibition, % at 10 µM. 4,900 compounds, 4% hits. AID 492993, 2010;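 active = thallium signal drop more than 5 SD beyond the mean of the no-compound control wells, seen in both duplicate plates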;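 also: signal is fluorescence rise after thallium addition divided by baseline fluorescence; plate controls were assay buffer only for no effect and full block by chlorpromazine control for full effect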
HEK293 Tl ctr = thallium flux in non-induced HEK293 cells, confirmation, counter-screen for KCNK9 inhibitor project, cell-based, second counter screen, non-induced KCNK9-HEK293; shares compounds with KCNK9 inh; inhibition, % at 10 µM; FluxOR thallium flux; 4,900 compounds, 40% hits;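 active = thallium signal drop beyond 5 SD of the untreated control mean, on both duplicate plates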;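 also: plate controls were buffer only IC0 wells for no effect and SID17386958 at its maximal inhibitory level for full effect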
Active calls of the source: *; i = inactive; / = not tested or not shown. Shown are actives, neighbours in structure and some others; about 3.1% of the full set was active somewhere.

SMILES	KCNQ1 act	KCNQ1 inh	KCNK9 inh	KCNK3 block	hERG protect	KCNK9 block conf	Kir21 sel	HEK293 Tl ctr
CCOC(=O)CC(=O)CSc1nc2c(sc(=S)n2-c2ccc(OCC)cc2)c(=O)[nH]1	i	i	i	i	-9	/	/	/
O=S(=O)(c1ccc(Br)cc1)N1CCC2(CC1)OCCO2	i	i	i	i	-5	/	/	/
COc1ccc(/C=N/NC(=O)c2nc(-c3ccccc3)cc(-c3ccccc3)n2)cc1O	i	i	-11*	i	-12	68%*	i	i
Cc1nn(Cc2ccccc2)c(C)c1C(=O)OCC(=O)c1cc(C)n(CC(F)(F)F)c1C	i	i	i	i	-10	i	i	i
COc1ccc(CN2CCCC(C(=O)c3cccc(OC(C)C)c3)C2)cc1Cn1cccn1 (stereo unspecified)	i	i	i	i	-23	i	i	i
NC(=O)CC(NC(=O)c1ccc(Br)cc1)c1ccc(NC2CCCCCCC2)c([N+](=O)[O-])c1 (stereo unspecified)	i	i	-11*	i	-1	i	i	33%*
CCOC(=O)c1c(NS(=O)(=O)c2ccc(Br)cc2)sc2c1CCC2	56*	i	i	i	62*	i	i	i
CCN1CC=C2C(C#N)=C(N)C(C#N)(C#N)C(CCc3ccccc3)C2C1 (stereo unspecified)	/	/	/	i	/	/	/	/
CCCn1c(CN2CCN(C(=O)OCC)CC2)nc2cc(NC(C)=O)ccc21	i	i	i	i	-6	/	/	/
CC(=O)Nc1ccc(S(=O)(=O)N(C)CC(=O)OCC(=O)Nc2cc(C)on2)cc1	/	/	/	i	/	/	/	/
CC(C)Oc1cccc(C(=O)C2CCCN(C(=O)c3noc4c3CCCC4)C2)c1 (stereo unspecified)	i	i	i	i	-6	i	i	i
COc1ccc(C(=O)C2CCCN(C(=O)c3noc4c3CCCC4)C2)c(C)c1 (stereo unspecified)	i	i	i	i	-4	i	i	i
Cc1cc(C(C)(C)C)cc(C)c1Cn1c2[n+](c3ccc(C(F)(F)F)cc31)CCCCC2	i	6*	-11*	i	-26	71%*	i	i
O=C(CSc1nnc(CNC(=O)c2ccco2)o1)Nc1cccc(F)c1	i	i	i	i	-2	/	/	/
COc1ccc(CN2CCCC(N3CCN(c4cccc(Cl)c4)CC3)C2)cc1OC (stereo unspecified)	i	i	i	i	-5	/	/	/
COC(=O)c1ccc(CN(C)S(=O)(=O)c2cccs2)cc1	i	i	i	i	-5	/	/	/
Cc1nn(-c2ccccc2)c(Cl)c1/C=N/NC(=O)OC(C)(C)C	i	i	-11*	i	-9	49%*	i	i
CC(=O)Nc1sc(C)c(C)c1C(=O)OCC(=O)Nc1ccccc1	/	/	/	i	/	/	/	/
COc1cc(C2C(C(C)=O)=C(O)C(=O)N2Cc2ccccc2)ccc1O (stereo unspecified)	i	i	i	i	-5	/	/	/
CC(C)C(=O)Nc1nc(-c2ccc3c(c2)CCN3C(=O)C2CC2)cs1	i	i	-8.9*	i	-17	i	i	i
Cc1ccc(S(=O)(=O)NC(C)C(c2cccs2)N2CCN(C)CC2)cc1 (stereo unspecified)	i	i	i	i	-1	/	/	/
Cc1ccc(S(=O)(=O)N2CCN(C(=O)CSc3ncc(C(F)(F)F)cc3Cl)CC2)cc1	i	i	i	i	-6	i	i	i
Cc1cccnc1NC(=O)C1CCN(S(=O)(=O)c2c(C)noc2/C=C/c2ccco2)CC1	i	i	i	i	-11	i	i	i
O=C1N/C(=N/S(=O)(=O)Cc2ccccc2)S/C1=C/c1ccc2c(c1)OCO2	i	i	i	i	-21	i	i	i
CCSc1nc2cc(C(=O)OC)ccc2c(=O)n1CC	i	i	i	i	1	/	/	/
SMILES	KCNQ1 act	KCNQ1 inh	KCNK9 inh	KCNK3 block	hERG protect	KCNK9 block conf	Kir21 sel	HEK293 Tl ctr
CCOc1cc(/C=C2/C(=N)N3C(=NC2=O)SN=C3S(C)(=O)=O)ccc1OS(=O)(=O)c1ccccc1	i	i	i	i	-25	i	i	i
Cc1cc(C)n(-c2ccc(C(=O)N3CCN(c4ccccn4)CC3)cc2)n1	/	/	/	i	/	/	/	/
CCC(=O)Nc1cccc(C2=NN(c3ccccc3)C(c3ccc(OC)cc3)C2)c1 (stereo unspecified)	i	i	-13*	i	-5	52%*	i	40%*
CCc1ccc(NC(=O)CN(c2ccc3c(c2)OCO3)S(=O)(=O)c2c(C)noc2C)cc1	i	i	i	i	-2	/	/	/
Cc1noc(C)c1S(=O)(=O)Nc1ccc(C(=O)N2CCC(C)CC2)cc1	i	i	i	/	-9	/	/	/
Cc1ccc(C)c(OC(=O)c2cccnc2)c1	i	i	i	i	-1	/	/	/
N#Cc1cc2c(nc1SCc1cccc(Cl)c1)CCCCC2	i	i	-8.3*	i	-8	27%*	i	35%*
CCCCC(CC)C(=O)Nc1ccc(S(=O)(=O)N2CCCC2)cc1 (stereo unspecified)	i	i	i	i	-12	/	/	/
S=C(NCc1cccs1)Nc1cccc(Cl)c1	i	i	i	i	-11	/	/	/
CC1=NNC(=O)/C1=C\c1cn(-c2ccccc2)nc1-c1ccccc1	i	i	i	i	-20	i	i	i
NC(=S)NN=C1c2cc(OCCN3CCOCC3)ccc2-c2ccc(OCCN3CCOCC3)cc21	i	i	i	i	-12	/	/	/
O=c1[nH]cnc2scc(-c3ccc(Br)cc3)c12	i	i	i	i	3	/	/	/
